Assay results from ChEMBL document CHEMBL1136006, “New PET imaging agent for the serotonin transporter: [(18)F]ACF (2-[(2-amino-4-chloro-5-fluorophenyl)thio]-N,N-dimethyl-benzenmethanamine)” (J Med Chem, 2002).

How the values were obtained:
[1] = species: Rattus norvegicus; experiment: Ratio of regional brain distribution of [18F]ACF radiolabeled compound in rat hippocampus to that of cerebellum after 60 min; format: ADME, organism-based; settings: in vivo, 1 h
Procedure, shortened: (§1)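 Rats (three per group) under ether anesthesia got 30 μCi tracer in 0.2 mL saline into the femoral vein and were killed by cardiac excision at the stated time. Cortex, striatum, hippocampus, cerebellum, hypothalamus and the rest of brain were dissected, weighed and gamma counted. %dose/g was taken against counts of a diluted initial dose. Regional ratios are each region's %dose/g over cerebellum's. Mean ± SD.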

[2] = target: Sodium-dependent noradrenaline transporter (Homo sapiens, UniProt P23975); experiment: In vitro binding affinity in LLC-PK1 cells by Norepinephrine transporter binding assay by using [125I]-IPT as a radioligand; format: cell-based
Procedure, shortened: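 LLC-PK1 cell membrane homogenates overexpressing DAT or NET. Incubated with 0.4 nM [125I]IPT and 8–10 competitor concentrations (10^-10 to 10^-5 M) in 50 mM Tris-HCl pH 7.4, 120 mM NaCl, 0.1% BSA for 1 h at room temperature. Nonspecific binding defined with 10 μM CFT. Filtered, gamma-counted, nonlinear regression. Mean ± SEM of three determinations in duplicate.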

[3] = species: Rattus norvegicus; experiment: Organ distribution of [18F]ACF radiolabeled compound in rat blood after 30 min; format: ADME, organism-based; settings: in vivo, 0.5 h
Procedure, shortened: (§2)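 Rats, three per time point, under ether anesthesia; 30 μCi tracer in 0.2 mL saline injected into femoral vein. Sacrificed by cardiac excision under ether at 2, 30, 60, 120 or 240 min. Organs removed, weighed and counted; % dose/organ calculated against counts of 1% of initial dose counted at the same time. Average of three rats ± SD.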

[4] = species: Rattus norvegicus; experiment: Ratio of regional brain distribution of [18F]ACF radiolabeled compound in rat cerebellum to that of cerebellum after 240 min; format: ADME, organism-based; settings: in vivo, 4 h; procedure, shortened: as §1
[5] = tested on: Rattus norvegicus; experiment: Ratio of effect of pretreatment with nisoxatine with a dose of 2 mg/kg (i.v.) on specific binding of [18F]-ACF in rat brain hippocampus to that of cerebellum; format: ADME, organism-based; parameters: dose 2 mg/kg, route intravenous; settings: in vivo, iv
Procedure, shortened: (§3)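 Rats (three per point) pretreated iv with competing drug at 2 mg/kg or saline (control) 5 min before iv [18F]ACF (50 μCi). At 1 h post tracer, brain regions (cortex, striatum, hippocampus, cerebellum, hypothalamus, remainder) dissected, weighed, counted as % dose/g and expressed as ratio to cerebellum. Average ± SD; ANOVA with Dunnett's test vs saline controls, p < 0.05.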

[6] = tested on: Rattus norvegicus; experiment: Ratio of effect of pretreatment with (+)-McN5652 with a dose of 2 mg/kg (i.v.) on specific binding of [18F]-ACF in rat brain hippocampus to that of cerebellum; format: ADME, organism-based; parameters: dose 2 mg/kg, route intravenous; settings: in vivo, iv; procedure, shortened: as §3
[7] = species: Rattus norvegicus; experiment: Ratio of regional brain distribution of [18F]-ACF radiolabeled compound in rat striatum to that of cerebellum after 120 min; format: ADME, organism-based; settings: in vivo, 2 h; procedure, shortened: as §1
[8] = species: Rattus norvegicus; experiment: Organ distribution of [18F]-ACF radiolabeled compound in rat muscle after 120 min; format: ADME, organism-based, Muscle tissue; settings: in vivo, 2 h
Procedure, shortened: (§4)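 Under ether anesthesia, 30 μCi no-carrier-added tracer in 0.2 mL saline injected into the femoral vein. Rats killed by cardiac excision at the stated time. Organs were removed, weighed and counted; % dose/organ was calculated against counts of a 1% initial-dose standard. Three rats per time, average ± SD.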

[9] = species: Rattus norvegicus; experiment: Organ distribution of [18F]-ACF radiolabeled compound in rat heart after 30 min; format: ADME, organism-based; settings: in vivo, 0.5 h; procedure, shortened: as §4
[10] = species: Rattus norvegicus; experiment: Ratio of regional brain distribution of [18F]-ACF radiolabeled compound in rat cerebellum to that of cerebellum after 120 min; format: ADME, organism-based; settings: in vivo, 2 h
Procedure, shortened: (§5)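 Rats, three per time point, given 30 μCi tracer in 0.2 mL saline into femoral vein under ether anesthesia; killed at 2, 30, 60, 120 or 240 min. Cortex, striatum, hippocampus, cerebellum, hypothalamus and rest of brain dissected, weighed, counted; % dose/g against diluted initial dose, then each region divided by cerebellum. Average of three rats ± SD.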

[11] = species: Rattus norvegicus; experiment: Organ distribution of [18F]-ACF radiolabeled compound in rat liver after 120 min; format: ADME, organism-based; settings: in vivo, 2 h; procedure, shortened: as §4
[12] = species: Rattus norvegicus; experiment: Regional brain distribution of [18F]ACF radiolabeled compound in rat cortex after 30 min; format: ADME, organism-based; settings: in vivo, 0.5 h; procedure, shortened: as §1
[13] = species: Rattus norvegicus; experiment: Regional brain distribution of [18F]-ACF radiolabeled compound in rat striatum after 2 min; format: ADME, organism-based; settings: in vivo; procedure, shortened: as §1
[14] = species: Rattus norvegicus; experiment: Organ distribution of [18F]ACF radiolabeled compound in rat blood after 120 min; format: ADME, organism-based; settings: in vivo, 2 h; procedure, shortened: as §2
[15] = species: Rattus norvegicus; experiment: Regional brain distribution of [18F]ACF radiolabeled compound in rat striatum after 120 min; format: ADME, organism-based; settings: in vivo, 2 h
Procedure, shortened: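 Rats (3 per group) under ether anaesthesia received 30 μCi tracer in 0.2 mL saline into the femoral vein. Killed by cardiac excision under ether at the set time. Striatum and other brain regions dissected, weighed and gamma-counted. % dose/g calculated against counts of a diluted 1% initial-dose standard. Values given as average ± SD of three rats.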

[16] = tested on: Rattus norvegicus; experiment: Ratio of effect of pretreatment with nisoxatine with a dose of 2 mg/kg (i.v.) on specific binding of [18F]ACF in rat brain striatum to that of cerebellum; format: ADME, organism-based; parameters: dose 2 mg/kg, route intravenous; settings: in vivo, iv; procedure, shortened: as §3
[17] = species: Rattus norvegicus; experiment: Ratio of regional brain distribution of [18F]-ACF radiolabeled compound in rat hypothalamus to that of cerebellum after 2 min; format: ADME, organism-based; settings: in vivo; procedure, shortened: as §1
[18] = species: Rattus norvegicus; experiment: Ratio of regional brain distribution of [18F]-ACF radiolabeled compound in rat remainder to that of cerebellum after 120 min; format: ADME, organism-based; settings: in vivo, 2 h; procedure, shortened: as §1
[19] = species: Rattus norvegicus; experiment: Ratio of regional brain distribution of [18F]ACF radiolabeled compound in rat hippocampus to that of cerebellum after 120 min; format: ADME, organism-based; settings: in vivo, 2 h; procedure, shortened: as §1
[20] = tested on: Rattus norvegicus; experiment: Ratio of effect of pretreatment with (+)-McN5652 with a dose of 2 mg/kg (i.v.) on specific binding of [18F]ACF in rat brain cerebellum to that of cerebellum; format: ADME, organism-based; parameters: dose 2 mg/kg, route intravenous; settings: in vivo, iv; procedure, shortened: as §3
[21] = Effect of pretreatment with nisoxatine with a dose of 2 mg/kg (i.v.) on specific binding of [18F]ACF in rat brain cerebellum; format: functional, organism-based; parameters: dose 2 mg/kg
Procedure, shortened: (§6)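 Rats pretreated iv with drug (2 mg/kg) or saline 5 min before iv [18F]ACF (50 μCi). Sacrificed 1 h after tracer. Brain regions were dissected, weighed and counted, and % dose/g was calculated against a diluted initial dose. Drug-treated rats were compared with saline controls by ANOVA/Dunnett's test (p<0.05). Three rats per point, average ± SD.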

[22] = species: Rattus norvegicus; experiment: Organ distribution of [18F]ACF radiolabeled compound in rat spleen after 240 min; format: ADME, organism-based; settings: in vivo, 4 h; procedure, shortened: as §2
[23] = species: Rattus norvegicus; experiment: Ratio of regional brain distribution of [18F]ACF radiolabeled compound in rat remainder to that of cerebellum after 60 min; format: ADME, organism-based; settings: in vivo, 1 h; procedure, shortened: as §1
[24] = tested on: Rattus norvegicus; experiment: Effect of pretreatment with […] with a dose of 2 mg/kg (i.v.) on specific binding of [18F]ACF in rat brain hippocampus; format: ADME, organism-based; parameters: dose 2 mg/kg, route intravenous; settings: in vivo, iv; procedure, shortened: as §6
[25] = species: Rattus norvegicus; experiment: Ratio of regional brain distribution of [18F]-ACF radiolabeled compound in rat hippocampus to that of cerebellum after 2 min; format: ADME, organism-based; settings: in vivo; procedure, shortened: as §5
[26] = tested on: Rattus norvegicus; experiment: Ratio of effect of pretreatment with methylphenidate with a dose of 2 mg/kg (i.v.) on specific binding of [18F]ACF in rat brain hypothalamus to that of cerebellum; format: ADME, organism-based; parameters: dose 2 mg/kg, route intravenous; settings: in vivo, iv; procedure, shortened: as §3
[27] = species: Rattus norvegicus; experiment: Organ distribution of [18F]-ACF radiolabeled compound in rat kidney after 60 min; format: ADME, organism-based; settings: in vivo, 1 h; procedure, shortened: as §4
[28] = species: Rattus norvegicus; experiment: Organ distribution of [18F]-ACF radiolabeled compound in rat lung after 2 min; format: ADME, organism-based; settings: in vivo; procedure, shortened: as §4
[29] = species: Rattus norvegicus; experiment: Organ distribution of [18F]-ACF radiolabeled compound in rat spleen after 30 min; format: ADME, organism-based; settings: in vivo, 0.5 h; procedure, shortened: as §4
[30] = tested on: Rattus norvegicus; experiment: Effect of pretreatment with nisoxatine with a dose of 2 mg/kg (i.v.) on specific binding of [18F]ACF in rat brain cortex; format: ADME, organism-based; parameters: dose 2 mg/kg, route intravenous; settings: in vivo, iv; procedure, shortened: as §6

Chain of Sodium-dependent noradrenaline transporter (P23975 whole entry, looked up): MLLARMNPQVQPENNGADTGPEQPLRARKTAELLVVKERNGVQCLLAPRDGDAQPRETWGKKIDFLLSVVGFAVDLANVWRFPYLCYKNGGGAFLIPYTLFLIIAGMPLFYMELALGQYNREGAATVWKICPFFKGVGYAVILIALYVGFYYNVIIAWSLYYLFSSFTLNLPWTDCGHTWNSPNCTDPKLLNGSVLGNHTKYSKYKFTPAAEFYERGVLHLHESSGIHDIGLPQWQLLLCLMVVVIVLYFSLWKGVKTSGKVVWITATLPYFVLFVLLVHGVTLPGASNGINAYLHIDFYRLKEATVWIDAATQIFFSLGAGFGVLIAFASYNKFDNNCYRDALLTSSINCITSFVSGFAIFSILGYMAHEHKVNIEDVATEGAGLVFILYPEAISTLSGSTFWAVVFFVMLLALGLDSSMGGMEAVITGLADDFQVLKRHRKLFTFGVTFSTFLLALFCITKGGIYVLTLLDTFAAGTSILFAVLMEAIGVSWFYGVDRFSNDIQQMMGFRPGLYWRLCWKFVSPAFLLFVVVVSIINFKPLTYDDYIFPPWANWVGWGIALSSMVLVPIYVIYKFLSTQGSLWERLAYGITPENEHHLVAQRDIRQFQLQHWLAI

SMILES: CN(C)Cc1ccccc1Sc1cc(F)c(Cl)cc1N
- Ratio [1]: 2.91
- Ki [2]: 0.65 µM
- Dose/g [3]: 4.52 % dose/organ
- Ratio [4]: 1
- Ratio [5]: 2.44
- Ratio [6]: 1.93
- Ratio [7]: 2.97
- Dose/g [8]: 4.02 % dose/organ
- Dose/g [9]: 0.18 % dose/organ
- Ratio [10]: 1
- Dose/g [11]: 5.9 % dose/organ
- Dose/g [12]: 0.62%
- Dose/g [13]: 1.78%
- Dose/g [14]: 3.2 % dose/organ
- Dose/g [15]: 0.15%
- Ratio [16]: 2.5
- Ratio [17]: 1.37
- Ratio [18]: 2.34
- Ratio [19]: 2.67
- Ratio [20]: 1
- Dose/g [21]: 0.19%
- Dose/g [22]: 0.03 % dose/organ
- Ratio [23]: 2.56
- Dose/g [24]: 0.46%
- Ratio [25]: 1.24
- Ratio [26]: 3.05
- Dose/g [27]: 1.38 % dose/organ
- Dose/g [28]: 14.9 % dose/organ
- Dose/g [29]: 0.29 % dose/organ
- Dose/g [30]: 0.37%
